Measurements: the RNAGym collection of RNA variant scans (doi:10.1126/science.aae0568)
This sample holds only a part of the variants without activity.

B1: tRNA (parent)
chain: GUUCCGUUGGCGUAAUGGUAACGCGUCUCCCUCCUAAGGAGAAGACUGCGGGUUCGAGUCCCGUACGGAACG

Variants of: B1
Test: yeast fitness relative to wild type (ratio to wild type); higher = fitter; tRNA-Arg(CCU), competitive growth, 37 C, YPD
Summary of the method: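 Changes in genotype frequencies gave Darwinian fitness relative to wild type. Frequencies were read by 100-nucleotide paired-end sequencing of gene amplicons before and after pooled Saccharomyces cerevisiae strains, carrying tRNA-Arg(CCU) gene variants at the native locus, were competed in YPD at 37°C for 24 hours in six replicates. A genotype was kept only with ≥ 100 starting reads, and estimates < 0.5 were set to 0.5.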

Row | Variant | yeast fitness
1 | GUUCCGUCGGCCUAAUGGUAACGCGUCUCCCUCCUAAGGAGAAGACUGCGGGUUUGAGUCCCGUACGGACCG [U8C G12C C55U A70C] | 0.542
2 | GUUCCGUGGGCGUGAUGAUAACGCGUCUCCCUCCUAAGGAGAAGACAGCGGGUUCGAGUCCCGUACGGAACG [U8G A14G G18A U47A] | ≤ 0.5
3 | GUUCCGUCGGCAUAAUGGUACCGCGUCUCCCUCCUAAGGAGAAGACUGCGGGUUCGAGUCCCGUACGGAACG [U8C G12A A21C] | ≤ 0.5
4 | GUUCCGUGGGCGUAAUGGUAACGCGUCUCCCUCCUAAGGAGAAGACUGCGGGUUCGAGUCCCGUACGGUACG [U8G A69U] | 0.575
5 | GUUCCGUGGGCGUAAUGGUAACGCGUCUCCCUCGUAAGGAGAAGACUGCGGGUUGGAGUCCAGUACGAAACG [U8G C34G C55G C62A G68A] | ≤ 0.5
6 | GUUCCGUCGGCGUAAUGGUAACGCGUCUCCCUCCUAAGGAGAAGACUGCGGGUUCGAGUCCCGUACGAAACG [U8C G68A] | 0.741
7 | GUUCCGUCGGCGUAAUGGCAACCCGUCUCCCUCCUAAGGAGAAGACUGCGGGCUCGAGUCCCGUACGGAACG [U8C U19C G23C U53C] | ≤ 0.5
8 | GUUCCGUGGGCGUAAUGGUAACGCGUCUCCCUCCUAAGGAGAAGACUGCGGGUUCGCGUCCCGUACGGAACG [U8G A57C] | ≤ 0.5
9 | GUUCCGUCGGCGUAAUGGUAACGCGUCUCCCUCCUAAGCAGAAGACUGCGGGUUCGAGUCCCGUACGAAACG [U8C G39C G68A] | ≤ 0.5
10 | GUUCCGUCGACGUAAUGGUAACGCGUCUCCCUCCUAAGGAGAAGACUGCGAGUUCGAAUCCCGUACGGAACG [U8C G10A G51A G58A] | ≤ 0.5
11 | GUUCCGUCGGCGUAAUGGUAACGCGUCUCCCUCCUAAGGAAAAGACUGCGGGUUCGAGUCCCGUGCGGAACG [U8C G41A A65G] | 0.63
12 | GUUCCGUCGGCGUAAUGGUAACGCGUCUCCCUCCCAAGGAGAAGACUGCGGGUUCGAGUCCCGUACGGAACG [U8C U35C] | 0.899
13 | GUUCCGUCAGCAUAAUGGUAACGCGUCUCCCUCCUAAGGAGAAGACUGCGGGUUCGAGUCCCGUACGGAACG [U8C G9A G12A] | 0.529
14 | GUUCCGUCGGCCUAAUGGUAACGCGUCUCCCUCCUAAGGAGAAGACUGCGGGUUCGAGUCACGUACAGAACG [U8C G12C C61A G67A] | ≤ 0.5
15 | GUUCCGUGGGCGUAAUGGUAACGCGUCUCCCUCUUAAGGGGAAGAAUGCGGGUUCGAGUCCCGUACGGAACG [U8G C34U A40G C46A] | ≤ 0.5
16 | GUUCCGUGGGCGUAAUGGUGACGCGUCUCCCUCCUAGGGAGAGGACUGCGGGUUCGAGUCCCGUACGGAUCG [U8G A20G A37G A43G A70U] | ≤ 0.5
17 | GUUCCGUCAGCAUAAUGGUAACGCGUCUCCCUCCUAAGGAGAAGACUGCGGGUUCGAGUUCCGUACGGAACG [U8C G9A G12A C60U] | ≤ 0.5
18 | GUUCCGUGGGCGUAAUGGUAACGUGUCUGCAUCCUAAGGAGAAGGCUGCGGGUUCGAGUCUCGUCCAAAACG [U8G C24U C29G C31A A45G C61U A65C G67A G68A] | ≤ 0.5
19 | GUUCCGUCAGCGAAGUGGUAACGCGUCUCCCUCCUAUGGAGAAGACUGCGGGUUCGAGUCCCGUACGGAACG [U8C G9A U13A A15G A37U] | 0.549

Row | Variant | yeast fitness
20 | GUUCCGUGGGCGUAAUGGUAACGCGUCUCCCUCCUAUGGAGAAGACUGCGGGUUCGAGUCCCCUACGGAACG [U8G A37U G63C] | ≤ 0.5
21 | GUUCCGUCGGCGUAAUGGUAACGCGACUCCCUCCUAAGGAGAUGACUGCGGGUUCGAGUCCCGUACGGAUCG [U8C U26A A43U A70U] | 0.675
22 | GUUCCGUCGGCGUAAUGGUAACGCGGCUCUCUCCUAAGGGGAAGACUGCGGGUUCGAGUCCCGUACGGAACG [U8C U26G C30U A40G] | ≤ 0.5
23 | GUUCCGUGGGCGUAAUGGUUACGCGUCUCCCUCCUGAGGAGAAGACUGCGGGUUCGAGUCCCGUACGGAACG [U8G A20U A36G] | 0.635
24 | GUUCCGUCGGCGCAAUGGUAACGAGUCUCCCUCCUAGGGAGAAGACUGCGGGUUCGAGUCCCGUACGGAACG [U8C U13C C24A A37G] | 0.761
25 | GUUCCGUGGGCGUAAUGGUAACGCGUCUCCCUCCUAAGGAGUCGACUGCGGGUUCGAGUCCCGUACGGAACG [U8G A42U A43C] | 0.51
26 | GUUCCGUCGGCGUAAUGGUAACGCGUCUCCCGCCUAAGGAGAAGACUGCAGGUUCGAGUCCCGUACGGUACG [U8C U32G G50A A69U] | 0.557
27 | GUUCCGUGGGCGUAAUGGUAACGGGUCUCCCUCCUAAGGAAAAGACUGCGGGUUCGAGUCCCGUGCGGAACG [U8G C24G G41A A65G] | ≤ 0.5
28 | GUUCCGUCGGCGUAAUGGCAACGCGUCUCCCUCCUAAGGAGAAGACUGCGGGUUGGAGUCCCGUACGGACCG [U8C U19C C55G A70C] | ≤ 0.5
29 | GUUCCGUCGACGUAAUGGUAACGCGUCUCCCUCCUAAGGAGAAGACUGCGGGUUCGAGUCCCGUACCGAACG [U8C G10A G67C] | 0.592
30 | GUUCCGUCCGCGUAAUGGUACCGGGUCUCCCUCCUAAAGAGAAGACUGCGGGUUCGAGUCCCGUACGGAACG [U8C G9C A21C C24G G38A] | 0.74
31 | GUUCCGUCGGCGUAAUGCUAACGCGUCUCCCUCCUAAGGAGAAGACUGCGGGUUCGAGUCCCGUACGGAACG [U8C G18C] | 0.684
32 | GUUCCGUCGGCGUAAUGGUAACGCGAAUCCCUCCUAAGGAGAAGACUGCGGGUUCGAGUCCCGUACGGAACG [U8C U26A C27A] | ≤ 0.5
33 | GUUCCGUCGGCGUAAAGGUAGCGCGUCUCCCUCCUAAGGAGAAGACUGCGGGUUCGAGUCCCGUACGGAACG [U8C U16A A21G] | ≤ 0.5
34 | GUUCCGUCGGCGUAAAGGUACCGGGUCUCCCUCCUAUGGAGAAGACUGCGGGUUUGAGUCCCGUACGGAACG [U8C U16A A21C C24G A37U C55U] | ≤ 0.5
35 | GUUCCGUCGGCGUAAAGGAAAUGCGUCCCCCUCCUAAGGAGAAGACUGCGGGUUCGAGUCCCGUACGGAACG [U8C U16A U19A C22U U28C] | ≤ 0.5
36 | GUUCCGUCGGCGUAAUGGCAACGCGUCUCCCUCCUAAGGAGAAGACUGCGGGUUCGAGUCCCGUACGGAACG [U8C U19C] | 0.978
37 | GUUCCGUCGGCGUAAUGGUAACGCGUCUCCCUCCUAAGGAGAAGACUACGGGUUAGACUCCCGUACGGAACG [U8C G48A C55A G58C] | ≤ 0.5
38 | GUUCCGUCGGCGUAAUGGUAACGCCUCUCCUUCCUAAGGAGAAGACUGCGGGUUCGAGUCCCGUACGGCACG [U8C G25C C31U A69C] | ≤ 0.5
